The target of the first experiment is T1, Protein kinase C epsilon type (Homo sapiens) (UniProt Q02156).
T1 sequence (whole entry): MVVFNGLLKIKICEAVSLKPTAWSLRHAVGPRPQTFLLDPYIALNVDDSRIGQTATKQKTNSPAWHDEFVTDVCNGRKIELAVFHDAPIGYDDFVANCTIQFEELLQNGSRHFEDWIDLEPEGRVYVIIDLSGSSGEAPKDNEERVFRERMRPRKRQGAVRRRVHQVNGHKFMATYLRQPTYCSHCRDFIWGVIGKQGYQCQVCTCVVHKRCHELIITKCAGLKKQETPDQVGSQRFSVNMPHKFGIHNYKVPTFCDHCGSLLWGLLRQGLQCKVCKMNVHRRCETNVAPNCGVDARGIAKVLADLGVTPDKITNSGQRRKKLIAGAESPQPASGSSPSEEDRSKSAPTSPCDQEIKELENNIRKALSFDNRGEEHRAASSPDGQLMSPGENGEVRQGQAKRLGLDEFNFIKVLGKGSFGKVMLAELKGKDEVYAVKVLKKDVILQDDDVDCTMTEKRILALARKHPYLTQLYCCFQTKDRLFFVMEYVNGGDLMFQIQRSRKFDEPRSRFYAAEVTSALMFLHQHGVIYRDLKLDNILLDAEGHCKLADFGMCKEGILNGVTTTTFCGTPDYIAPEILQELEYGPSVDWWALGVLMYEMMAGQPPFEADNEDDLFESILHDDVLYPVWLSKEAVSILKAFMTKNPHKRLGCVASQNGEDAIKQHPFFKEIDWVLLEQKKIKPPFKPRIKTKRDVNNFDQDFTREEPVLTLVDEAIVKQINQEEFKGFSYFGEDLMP
As to the kind of experiment: (§1) Inhibition of recombinant PKCepsilon (unknown origin)-MBP-tagged RACK2 interaction after 1 hr by ELISA-based assay relative to untreated control. More on the design: residual binding, % of control: concentration or dose not given beside the values. The note with it: values are per cent of control. The method, boiled down: (§2)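 ELISA: plates coated with 100 ng recombinant PKCε in 20 mM Tris-HCl/100 mM NaCl pH 7.5 overnight at 4 °C, blocked with 3% BSA; PKCε activated 10 min at 30 °C with 60 μg/mL phosphatidylserine and 100 nM TPA; RACK2-MBP preincubated with agent 30 min, then 500 ng added for 1 h binding; anti-RACK2/HRP detection, ABTS at 420 nm; four experiments, quadruplicates, normalized to control; IC50 via CalcuSyn.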
For orientation: An ELISA detects its analyte on a solid surface through an enzyme-linked reagent.
Regarding `COC(=O)c1cccc(NC(=O)c2sc3nc4cc5c(cc4cc3c2N)OCCO5)c1`, the residual binding, % of control was 90.9%. Still for that read-out and setting: under `CCOC(=O)c1cccc(NC(=O)c2sc3nc4ccc(OC)cc4cc3c2N)c1` stands 29.6%; under `CCOc1ccc2nc3sc(C(=O)Nc4ccc(F)cc4)c(N)c3cc2c1`, 60.5%; under `Nc1c(C(=O)Nc2cccc(Cl)c2Cl)sc2nc3cc4c(cc3cc12)OCCO4`, 57.6%.

On to `COc1ccc2cc3c(N)c(C(=O)Nc4c(C)cccc4C)sc3nc2c1`, for which the residual binding, % of control was 60.8%. On the same count and under the same terms, under `CC(=O)c1cccc(NC(=O)c2sc3nc4cc5c(cc4cc3c2N)OCO5)c1` stands 58.9%.

Consider `CC(=O)c1cccc(NC(=O)c2cc3cc4cc5c(cc4nc3s2)OCCO5)c1`, for which the residual binding, % of control was 64.9%.

In the case of `CC(O)c1cccc(NC(=O)C2Sc3nc4cc5c(cc4cc3C2N)OCCO5)c1` (stereo not drawn), the residual binding, % of control was determined as 102%.

For `COC(=O)c1cccc(NC(=O)c2sc3nc4cc5c(cc4cc3c2N)OCO5)c1`, the residual binding, % of control stood at 30.8%. The same measure, in the same setting: with `CO/N=C(\C)c1cccc(NC(=O)c2sc3nc4cc5c(cc4cc3c2N)OCCO5)c1` the figure was 48.3%; with `Nc1c(C(=O)Nc2cccc(Cl)c2)sc2nc3cc4c(cc3cc12)OCCO4`, 58%; with `CC(=O)c1ccc(NC(=O)c2sc3nc4cc5c(cc4cc3c2N)OCCO5)cc1`, 22.8%.

In the case of `C/C(=N\OCC(=O)O)c1cccc(NC(=O)c2sc3nc4cc5c(cc4cc3c2N)OCCO5)c1`, the residual binding, % of control turned out to be 59.3%.

Consider `CC(=O)c1cccc(NC(=O)c2cc3cc4cc5c(cc4nc3s2)OCO5)c1`, for which the residual binding, % of control was found to be 51.2%. For the molecule `CCOC(=O)Cc1csc(NC(=O)c2sc3nc4ccc(OCC)cc4cc3c2N)n1`, the residual binding, % of control worked out at 32.4%.

For `C/C(=N\O)c1cccc(NC(=O)c2sc3nc4cc5c(cc4cc3c2N)OCCO5)c1`, the residual binding, % of control is 46.2%.

Take `COc1ccc(NC(=O)c2sc3nc4ccccc4cc3c2N)cc1`: the residual binding, % of control is 42.7%. On the same count and under the same terms, under `COc1ccc2nc3sc(C(=O)Nc4ccc(N5CCOCC5)cc4)c(N)c3cc2c1` stands 32.9%; under `CCOc1ccc2nc(NC(=O)c3sc4nc5cc(OC)ccc5cc4c3N)sc2c1`, 37.7%.

In another experiment the target is T2, Protein kinase C epsilon type (Homo sapiens, UniProt Q02156).
T2 sequence (Q02156 whole entry): T1 sequence (whole entry)
Described as §1.
Conditions: not given
The method, boiled down: as §2
For orientation: IC50 means the concentration that inhibits the measured activity by half. Turning to H-EAVSLKPTRRRRRRR-OH, the IC50 is 1.02 µM.

For the molecule `O=C1NC(=O)N(Cc2ccccc2)C(=O)/C1=C\c1ccc2c(c1)OCO2`, the IC50 was 28.5 µM.

Take H-EAVSLKPT-OH: the 50% inhibitory concentration (IC50) amounted to 1.02 µM.

Regarding `CCOc1ccc2nc(NC(=O)c3sc4nc5cc(OC)ccc5cc4c3N)sc2c1`, the IC50 is 25.5 µM.

The values are drawn from ChEMBL document CHEMBL3259708, “Thienoquinolines as novel disruptors of the PKCε/RACK2 protein-protein interaction” (J Med Chem, 2014).
